# According to publication PMC10693930 (Biochemistry, 2023):
# Numbering of substitutions follows the chain as printed. Names and notes keep the numbering of the source.
# B1: Staphylococcus aureus pyruvate carboxylase, wild type (enzyme)
# chain: MKQIKKLLVANRGEIAIRIFRAAAELDISTVAIYSNEDKSSLHRYKADESYLVGSDLGPAESYLNIERIIDVAKQANVDAIHPGYGFLSENEQFARRCAEEGIKFIGPHLEHLDMFGDKVKARTTAIKADLPVIPGTDGPIKSYELAKEFAEEAGFPLMIKATSGGGGKGMRIVREESELEDAFHRAKSEAEKSFGNSEVYIERYIDNPKHIEVQVIGDEHGNIVHLFERDCSVQRRHQKVVEVAPSVGLSPTLRQRICDAAIQLMENIKYVNAGTVEFLVSGDEFFFIEVNPRVQVEHTITEMVTGIDIVKTQILVAAGADLFGEEINMPQQKDITTLGYAIQCRITTEDPLNDFMPDTGTIIAYRSSGGFGVRLDAGDGFQGAEISPYYDSLLVKLSTHAISFKQAEEKMVRSLREMRIRGVKTNIPFLINVMKNKKFTSGDYTTKFIEETPELFDIQPSLDRGTKTLEYIGNVTINGFPNVEKRPKPDYELASIPTVSSSKIASFSGTKQLLDEVGPKGVAEWVKKQDDVLLTDTTFRDAHQSLLATRVRTKDMINIASKTADVFKDGFSLEMWGGATFDVAYNFLKENPWERLERLRKAIPNVLFQMLLRASNAVGYKNYPDNVIHKFVQESAKAGIDVFRIFDSLNWVDQMKVANEAVQEAGKISEGTICYTGDILNPERSNIYTLEYYVKLAKELEREGFHILAIKDMAGLLKPKAAYELIGELKSAVDLPIHLHTHDTSGNGLLTYKQAIDAGVDIIDTAVASMSGLTSQPSANSLYYALNGFPRHLRTDIEGMESLSHYWSTVRTYYSDFESDIKSPNTEIYQHEMPGGQYSNLSQQAKSLGLGERFDEVKDMYRRVNFLFGDIVKVTPSSKVVGDMALYMVQNDLDEQSVITDGYKLDFPESVVSFFKGEIGQPVNGFNKDLQAVILKGQEALTARPGEYLEPVDFEKVRELLEEEQQGPVTEQDIISYVLYPKVYEQYIQTRNQYGNLSLLDTPTFFFGMRNGETVEIEIDKGKRLIIKLETISEPDENGNRTIYYAMNGQARRIYIKDENVHTNANVKPKADKSNPSHIGAQMPGSVTEVKVSVGETVKANQPLLITEAMKMETTIQAPFDGVIKQVTVNNGDTIATGDLLIEIEKATD
# modifications: biotin, covalently tethered to the BCCP domain (co-expressed with BirA to ensure complete biotinylation; residue not stated)
# B2: R21A SaPC (enzyme)
# chain: B1 chain with R21A
# modifications: biotin, covalently tethered to the BCCP domain (co-expressed with BirA to ensure complete biotinylation; residue not stated)
# B3: E418A SaPC (enzyme)
# chain: B1 chain with E418A
# modifications: biotin, covalently tethered to the BCCP domain (co-expressed with BirA to ensure complete biotinylation; residue not stated)
# B4: K46A SaPC (enzyme)
# chain: B1 chain with K46A
# modifications: biotin, covalently tethered to the BCCP domain (co-expressed with BirA to ensure complete biotinylation; residue not stated)
# Columns and labels:
# [1] = target: T1, WT SaPC (Staphylococcus aureus, UniProt A0A0H3JRU9); assay: Pyruvate carboxylation inhibition assay with CT domain inhibitors; type: biochemical; conditions: SaPC; CT domain inhibitors
# Procedure, shortened: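 WT SaPC (5 μg/mL) was pre-incubated with inhibitor and acetyl-CoA, and the reaction was started with 10× substrate mix (final 25 mM NaHCO3, 2.5 mM ATP, 12 mM pyruvate). MDH-coupled (10 U/mL MDH, 0.12 mM NADH); change in A340 monitored. Inhibitor 0–1 mM or 0–50 mM by compound. MDH-only controls. Triplicate; SD of three trials.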
# [2] = target: T2, E418A SaPC (Staphylococcus aureus, UniProt A0A0H3JRU9, E418A); assay: Pyruvate carboxylation inhibition assay with CT domain inhibitors; type: biochemical; conditions: for change of inhibition in the presence of acetyl-CoA: 500 μM acetyl-CoA
# [3] = target: T1, WT SaPC; assay: Pyruvate carboxylation assay; type: biochemical; conditions: for increase of apparent Ka in the presence of L-aspartate: 20 mM L-aspartate vs none; for ratio (Ka CoA / Ka acetyl-CoA): discrimination of acetyl-CoA over CoA
# [4] = target: T3, K46A SaPC (Staphylococcus aureus, UniProt A0A0H3JRU9, K46A); assay: Pyruvate carboxylation assay; type: biochemical; conditions: K46A SaPC; for ratio (Ka CoA / Ka acetyl-CoA): discrimination of acetyl-CoA over CoA
# [5] = target: T2, E418A SaPC; assay: Pyruvate carboxylation assay; type: biochemical
# [6] = target: T4, R21A SaPC (Staphylococcus aureus, UniProt A0A0H3JRU9, R21A); assay: Pyruvate carboxylation assay; type: biochemical; conditions: R21A SaPC; for ratio (Ka CoA / Ka acetyl-CoA): discrimination of acetyl-CoA over CoA
# [7] = target: K411A SaPC (Staphylococcus aureus, UniProt A0A0H3JRU9, K411A); assay: Pyruvate carboxylation assay; type: biochemical; conditions: K411A SaPC
# [8] = target: T1, WT SaPC; assay: ADP phosphorylation assay; type: biochemical
# [9] = target: T3, K46A SaPC; assay: ADP phosphorylation assay; type: biochemical; conditions: up to 1 mM acetyl-CoA
# [10] = target: T2, E418A SaPC; assay: ADP phosphorylation assay; type: biochemical; conditions: up to 1 mM acetyl-CoA
# [11] = target: T4, R21A SaPC; assay: ADP phosphorylation assay; type: biochemical; conditions: up to 1 mM acetyl-CoA
# [12] = system: SaPC; conditions: cited from earlier work
# [13] = system: PC; conditions: cited from earlier work
# [14] = target: ΔBCΔBCCP SaPC (Staphylococcus aureus (strain Mu50 / ATCC 700699)); assay: SEC
# [15] = target: the molecule itself; assay: SEC
# [16] = Acyl-CoA alone, Table 1, fit to Equation 1 (3′5′ diphosphoadenosine: Equation 2)
# [17] = Acyl-CoA + 20 mM L-aspartate, Table 1
# [18] = up to 100 mM, nonspecific inhibition above 100 mM
molecule,measurement,setting,value
O=C(O)C(O)=Cc1ccc2ccccc2n1 [2-hydroxy-3-(quinoline-2-yl)propenoic acid],change of potency in the presence of acetyl-CoA,[1],significantly reduced potency
same,inhibition of pyruvate carboxylation,[2],inhibited
same,change of inhibition in the presence of acetyl-CoA,[2],unchanged
"Nc1ncnc2c1ncn2[C@@H]1O[C@H](COP(=O)(O)O)[C@@H](OP(=O)(O)O)[C@H]1O [3′5′ diphosphoadenosine, 3’5’-diphosphoadenosine]",h (Hill coefficient),"[3]; Acyl-CoA alone, Table 1",1.6 ± 0.7
same,Ka (apparent activation constant),[3]; [16],5900 ± 3100 µM
same,concentration range in which SaPC is activated,[3]; WT SaPC (Figure S2),up to 7 mM
same,concentration at which inhibitory,"[3]; WT SaPC (Figure S2), attributed to competition with ATP in BC domain",greater than 7 mM
same,estimated apparent Ka,"[3]; WT SaPC, fit to Equation 2, Ki fixed at 5 mM",~ 5.9 mM
CC(=O)SCCNC(=O)CCNC(=O)[C@H](O)C(C)(C)COP(=O)(O)OP(=O)(O)OC[C@H]1O[C@@H](n2cnc3c(N)ncnc32)[C@H](O)[C@@H]1OP(=O)(O)O [Acetyl-CoA],Ka (apparent activation constant),[3]; [17],4.1 ± 0.3 µM
same,h (Hill coefficient),[3]; [17],3.3 ± 0.6
same,h (Hill coefficient),"[3]; Acyl-CoA alone, Table 1",1.5 ± 0.1
same,Ka (apparent activation constant),[3]; [16],1.5 ± 0.1 µM
same,increase of apparent Ka in the presence of L-aspartate,[3]; WT SaPC,~ 4 fold
same,Ka (apparent activation constant),"[3]; WT SaPC, Table 2 series",1.5 ± 0.1 µM
same,ratio (Ka CoA / Ka acetyl-CoA),[3]; WT SaPC,33
same,ratio (Ka CoA / Ka acetyl-CoA),"[3]; WT SaPC, listed as acetyl-CoA",~ 30
same,Ka (apparent activation constant),[4],340 ± 30 µM
same,ratio (Ka CoA / Ka acetyl-CoA),[4],4
same,ratio (Ka CoA / Ka acetyl-CoA),[4]; listed as acetyl-CoA,4 – 5
same,activation of pyruvate carboxylation,[5]; up to 4 mM acetyl-CoA and 30 mM CoA,unresponsive to activation
same,Ka (apparent activation constant),[6],340 ± 50 µM
same,ratio (Ka CoA / Ka acetyl-CoA),[6],5
same,ratio (Ka CoA / Ka acetyl-CoA),[6]; listed as acetyl-CoA,4 – 5
same,Ka (apparent activation constant),[7],5.8 ± 0.2 µM
same,ratio (Ka CoA / Ka acetyl-CoA),[7]; discrimination of acetyl-CoA over CoA,17
same,Ka (apparent activation constant),"[8]; WT SaPC, ADP phosphorylation by carbamoyl phosphate",15 ± 6 µM
same,concentration giving slight inhibition of ADP phosphorylation,"[8]; in all cases, including WT (Figure S4)",greater than 4 mM
same,activation of ADP phosphorylation,[9],unable to be activated
same,activation of ADP phosphorylation,[10],unable to be activated
same,activation of ADP phosphorylation,[11],unable to be activated
same,greater affinity than CoA,[12],~ 100 fold
same,increase of binding affinity by the acetyl moiety,[12],~ 80 fold
same,increase of kcat in the presence of activator,[12],5-10 fold
same,increase of kcat in the presence of activator,[13]; depends on the organism,up to 35 fold
"CC(=O)NCCNC(=O)CCNC(=O)[C@H](O)C(C)(C)COP(=O)(O)OP(=O)(O)OC[C@H]1O[C@@H](n2cnc3c(N)ncnc32)[C@H](O)[C@@H]1OP(=O)(O)O [Acetyl-aza(dethia)-CoA, acetyl-aza(dethia)-CoA]",h (Hill coefficient),"[3]; Acyl-CoA alone, Table 1",1.3 ± 0.4
same,Ka (apparent activation constant),[3]; [16],2500 ± 1000 µM
"CC(=O)CCCNC(=O)CCNC(=O)[C@H](O)C(C)(C)COP(=O)(O)OP(=O)(O)OC[C@H]1O[C@@H](n2cnc3c(N)ncnc32)[C@H](O)[C@@H]1OP(=O)(O)O [Acetyl-carba(dethia)-CoA, acetyl-carba(dethia)-CoA]",Ka (apparent activation constant),[3]; [17],190 ± 10 µM
same,h (Hill coefficient),[3]; [17],3.1 ± 0.6
same,h (Hill coefficient),"[3]; Acyl-CoA alone, Table 1",1.5 ± 0.2
same,Ka (apparent activation constant),[3]; [16],53 ± 4 µM
same,increase of apparent Ka in the presence of L-aspartate,[3]; WT SaPC,~ 4 fold
"CC(=O)OCCNC(=O)CCNC(=O)[C@H](O)C(C)(C)COP(=O)(O)OP(=O)(O)OC[C@H]1O[C@@H](n2cnc3c(N)ncnc32)[C@H](O)[C@@H]1OP(=O)(O)O [Acetyl-oxa(dethia)-CoA, acetyl-oxa(dethia)-CoA]",Ka (apparent activation constant),[3]; [17],270 ± 20 µM
same,h (Hill coefficient),[3]; [17],3.3 ± 0.7
same,h (Hill coefficient),"[3]; Acyl-CoA alone, Table 1",1.5 ± 0.3
same,Ka (apparent activation constant),[3]; [16],73 ± 11 µM
same,increase of apparent Ka in the presence of L-aspartate,[3]; WT SaPC,~ 4 fold
N[C@@H](CC(=O)O)C(=O)O [L-aspartate],inhibition of pyruvate carboxylation,[4]; [18],not inhibited
same,inhibition of pyruvate carboxylation,[5]; [18],not inhibited
same,inhibition of pyruvate carboxylation,[6]; [18],not inhibited
same,decrease of kcat in the presence of inhibitor,[12],2-5 fold
N[C@@H](CCC(=O)O)C(=O)O [L-glutamate],concentration at which pyruvate carboxylation is inhibited,"[3]; WT SaPC, nonspecific effect (Figure S5)",exceeding 100 mM
CC(=O)SCCNC(=O)CCNC(=O)[C@H](O)C(C)(C)CO [acetylpantetheine],binding and activation of PC,[13]; lacks the nucleotidyl portion,binds to but does not activate PC
O=C(O)C(=O)Cc1ccccc1 [phenylpyruvate],change of potency in the presence of acetyl-CoA,[1],significantly reduced potency
same,inhibition of pyruvate carboxylation,[2],inhibited
same,change of inhibition in the presence of acetyl-CoA,[2],unchanged
ΔBCΔBCCP SaPC (domain or fragment),stoichiometry N,[14],2
B1,stoichiometry N,[15],4
B2,stoichiometry N,[15],4
B3,stoichiometry N,[15],4
B4,stoichiometry N,[15],4
